Laboratory results from paper PMC11533547 (Poultry Science, 2024).
No end group written: not given here.

Columns and labels:
[1] = molecular target: T1, chicken PD-1 protein (Gallus gallus, UniProt A0A1L1RYS1); assay: MST affinity of peptides for chicken PD-1 protein; type: binding
T1 sequence (A0A1L1RYS1 1-304): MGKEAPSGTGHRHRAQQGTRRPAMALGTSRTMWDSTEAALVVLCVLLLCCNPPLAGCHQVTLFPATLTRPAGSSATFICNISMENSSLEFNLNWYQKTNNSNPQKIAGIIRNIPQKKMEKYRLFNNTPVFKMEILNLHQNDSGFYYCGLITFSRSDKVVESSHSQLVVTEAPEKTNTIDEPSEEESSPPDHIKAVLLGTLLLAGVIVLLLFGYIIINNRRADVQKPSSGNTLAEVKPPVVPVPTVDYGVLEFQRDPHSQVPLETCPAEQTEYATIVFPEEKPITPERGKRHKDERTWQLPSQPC
Outline: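 Chicken PD-1 protein labelled with a BLUE-NHS amine-reactive dye, then mixed in equal volumes with each peptide from a 2-fold dilution series in PBS (pH 7.4), 1800 to 0.054 nM. Incubated about 5 min, loaded into standard capillaries and read at once by microscale thermophoresis. Chicken PD-L1 protein (100 nM) as positive control. KD reported as the mean of 3 independent experiments.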

[2] = tested on: DT40 cells; assay: MTT cell viability assay; type: cell-based, chicken; details: 10 to 500 nM peptide, 24 h, OD450

DAGLYHCLIEYGGADYKTINLK [gDK2-3]
Kd [1]: 9.73 nM
cell viability (cytotoxicity) [2]: no significant effect on cell viability
